According to ChEMBL document CHEMBL1811833, “Phenylimino-10H-anthracen-9-ones as novel antimicrotubule agents-synthesis, antiproliferative activity and inhibition of tubulin polymerization” (Bioorg Med Chem, 2011):
Calls of active or inactive are those of the source. The calls are words filed in the database; no cut-off is given here.

What was measured:
[1] = system: K562; test: Antiproliferative activity against human K562 cells after 48 hrs by hemocytometer; format: functional, cell-based; details: K562, 48 h
In short: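 K562 human erythroid leukemia cells were treated with drug for 48 h, and the cells were then counted directly with a hemocytometer. IC50 is the concentration giving 50% inhibition of cell growth. Values are means of at least three independent determinations.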

[2] = molecular target: T1, Tubulin (Sus scrofa, UniProt P02554+P02550); test: Inhibition of pig brain tubulin polymerization after 30 mins by turbidimetry analysis
[3] = Cytotoxicity against non induced human RKOp27 cells after 48 hrs by XTT assay; format: functional, cell-based; details: RKOp27, 48 h
In short: (§1)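 Cells were exposed to test compound for 48 h and growth was read by XTT proliferation assay. Experiments were run in at least two replicates (n = 2). IC50 was calculated from dose–response curves by nonlinear regression.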

[4] = Cell cycle arrest in human KB/HeLa cells assessed as accumulation of cells at G2/M phase after 24 hrs by flow cytometry; format: functional, cell-based
In short: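 Sub-confluent KB/HeLa cells were exposed to a range of compound concentrations for 24 h. The cells were then permeabilized and stained with propidium iodide, and DNA content was measured by flow cytometry. The percentage of cells in G2/M was plotted against concentration, and EC50 is the concentration giving 50% of cells arrested in G2/M. At least two replicates were run, with nonlinear regression fitting.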

[5] = Cytotoxicity against ponasterone A-induced human RKOp27 cells with ectopic inducible expression of CDK inhibitor-kip1 after 48 hrs by XTT assay; format: functional, cell-based; details: RKOp27, 48 h; in short: as §1
[6] = Cytotoxicity against human KB/HeLa cells after 48 hrs by XTT assay; format: functional, cell-based; in short: as §1
[7] = Antiproliferative activity against rat LT12 cells after 48 hrs by XTT assay; format: functional, cell-based; details: LT12, 48 h
[8] = Antiproliferative activity against rat multiple drug-resistant LT12 cells after 48 hrs by XTT assay; format: functional, cell-based; details: LT12, 48 h; in short: as §1
[9] = system: L1210; test: Antiproliferative activity against mouse VCR-resistant L1210 cells after 48 hrs by XTT assay; format: functional, cell-based; details: L1210, 48 h; in short: as §1
[10] = system: L1210; test: Antiproliferative activity against mouse L1210 cells after 48 hrs by XTT assay; format: functional, cell-based; details: L1210, 48 h; in short: as §1
[11] = system: SF-268; test: Cytotoxicity against human SF268 cells after 48 hrs by XTT assay; format: functional, cell-based; details: SF-268, 48 h; in short: as §1
[12] = system: P388; test: Antiproliferative activity against mouse P388 cells after 48 hrs by XTT proliferation assay; format: functional, cell-based; details: P388, 48 h; in short: as §1
[13] = system: SK-OV-3; test: Cytotoxicity against human SKOV3 cells after 48 hrs by XTT assay; format: functional, cell-based; details: SK-OV-3, 48 h; in short: as §1
[14] = system: NCI-H460; test: Cytotoxicity against human NCI-H460 cells after 48 hrs by XTT assay; format: functional, cell-based; details: NCI-H460, 48 h; in short: as §1
[15] = molecular target: T1, Tubulin; test: Displacement of [3H]colchicine from biotinylated pig brain tubulin after 2 hrs by competitive scintillation proximity assay
[16] = molecular target: Tubulin (Sus scrofa) (UniProt P02554+P02550); test: Displacement of [3H]paclitaxel from biotinylated pig brain tubulin after 2 hrs by competitive scintillation proximity assay
[17] = system: P388; test: Antiproliferative activity against ADR-resistant mouse P388 cells after 48 hrs by XTT assay; format: functional, cell-based; details: P388, 48 h; in short: as §1

Question: Which IC50 [1] does the source give for `COc1ccc(OC)c(NN=C2c3ccccc3C(=O)c3ccccc32)c1` here?
Answer: > 80000 nM

Question: And the IC50 [2]?
Answer: > 10 µM

Question: With `COc1ccc(N=C2c3ccccc3C(=O)c3ccccc32)cc1` as the compound, how does the IC50 [1] read?
Answer: 680 nM

Question: What about the IC50 [2] of the same compound?
Answer: 1.9 µM

Question: Which IC50 [3] does the source give for `COC(=O)Nc1nc2cc(C(=O)c3cccs3)ccc2[nH]1` [NOCODAZOLE] here?
Answer: 110 nM

Question: And the EC50 [4]?
Answer: 91 nM

Question: And the IC50 [5]?
Answer: > 10 µM

Question: And the IC50 [6]?
Answer: 140 nM

Question: And the IC50 [7]?
Answer: 40 nM

Question: What about the IC50 [8] of the same compound?
Answer: 70 nM

Question: With `O=C1c2ccccc2C(=Nc2ccc3c(c2)OCO3)c2ccccc21` as the compound, how does the IC50 [1] read?
Answer: 2670 nM

Question: Which results are given for `COc1ccc(N=C2c3cccc(Cl)c3C(=O)c3c(Cl)cccc32)cc1O`?
Answer: IC50 [3]: 160 nM; IC50 [9]: 190 nM; IC50 [10]: 190 nM; IC50 [11]: 150 nM; IC50 [12]: 230 nM; EC50 [4]: 121 nM; IC50 [5]: > 9 µM; IC50 [1]: 110 nM; IC50 [6]: 150 nM; IC50 [13]: 100 nM; IC50 [14]: 180 nM; IC50 [15]: 2.6 µM; IC50 [7]: 310 nM; Activity [16]: inactive; IC50 [17]: 300 nM; IC50 [2]: 1.11 µM; IC50 [8]: 160 nM

Question: With `O=C1c2ccccc2C(=NNc2ccccc2)c2ccccc21` as the compound, how does the IC50 [2] read?
Answer: > 10 µM

Question: For `CC[C@]1(O)C[C@H]2CN(CCc3c([nH]c4ccccc34)[C@@](C(=O)OC)(c3cc4c(cc3OC)N(C=O)[C@H]3[C@@](O)(C(=O)OC)[C@H](OC(C)=O)[C@]5(CC)C=CCN6CC[C@]43[C@@H]65)C2)C1` [VINCRISTINE], which EC50 [4] is on record?
Answer: 2.4 nM

Question: With `COc1cccc(NN=C2c3ccccc3C(=O)c3ccccc32)c1` as the compound, how does the IC50 [1] read?
Answer: 9000 nM

Question: And the IC50 [2]?
Answer: > 10 µM

Question: With `COc1cc(N=C2c3ccccc3C(=O)c3ccccc32)cc(OC)c1OC` as the compound, how does the IC50 [1] read?
Answer: > 30000 nM

Question: And the IC50 [2]?
Answer: > 10 µM

Question: Which results are given for `COc1cc2c(c(OC)c1OC)-c1ccc(OC)c(=O)cc1[C@@H](NC(C)=O)CC2` [COLCHICINE]?
Answer: IC50 [3]: 20 nM; EC50 [4]: 14 nM; IC50 [5]: > 10 µM; IC50 [6]: 30 nM

Question: Which IC50 [3] does the source give for `CC(=O)O[C@H]1C(=O)[C@@]2(C)[C@H]([C@H](OC(=O)c3ccccc3)[C@]3(O)C[C@H](OC(=O)[C@H](O)[C@@H](NC(=O)c4ccccc4)c4ccccc4)C(C)=C1C3(C)C)[C@]1(OC(C)=O)CO[C@@H]1C[C@@H]2O` [PACLITAXEL] here?
Answer: 10 nM

Question: And the IC50 [9]?
Answer: > 5000 nM

Question: What about the EC50 [4] of the same compound?
Answer: 49 nM

Question: And the IC50 [5]?
Answer: > 3 µM

Question: What about the IC50 [6] of the same compound?
Answer: 10 nM

Question: And the IC50 [17]?
Answer: > 5000 nM

Question: And the IC50 [8]?
Answer: 400 nM

Question: With `COc1ccc(N=C2c3ccccc3C(=O)c3ccccc32)c(OC)c1` as the compound, how does the IC50 [1] read?
Answer: 3400 nM

Question: And the IC50 [2]?
Answer: 1.6 µM

Question: With `COc1cc(NN=C2c3ccccc3C(=O)c3ccccc32)cc(OC)c1OC` as the compound, how does the IC50 [1] read?
Answer: 2740 nM

Question: And the IC50 [2]?
Answer: > 10 µM

Question: For `CC[C@]1(O)C[C@@H]2CN(CCc3c([nH]c4ccccc34)[C@@](C(=O)OC)(c3cc4c(cc3OC)N(C)[C@H]3[C@@](O)(C(N)=O)[C@H](O)[C@]5(CC)C=CCN6CC[C@]43[C@@H]65)C2)C1` [VINDESINE], which IC50 [9] is on record?
Answer: > 5000 nM

Question: And the IC50 [7]?
Answer: 1 nM

Question: And the IC50 [8]?
Answer: 260 nM

Question: For `COc1cc(N=C2c3ccccc3C(=O)c3ccccc32)cc(OC)c1`, which IC50 [1] is on record?
Answer: 730 nM

Question: And the IC50 [2]?
Answer: 1.6 µM

Question: For `COc1ccc(N=C2c3cccc(Cl)c3C(=O)c3c(Cl)cccc32)cc1`, which IC50 [1] is on record?
Answer: 520 nM

Question: For `COc1ccc(N=C2c3ccccc3C(=O)c3ccccc32)cc1OC`, which IC50 [1] is on record?
Answer: 9300 nM

Question: And the IC50 [2]?
Answer: 3.6 µM

Question: With `COc1ccc(NN=C2c3ccccc3C(=O)c3ccccc32)cc1` as the compound, how does the IC50 [1] read?
Answer: 8410 nM

Question: What about the IC50 [2] of the same compound?
Answer: > 10 µM

Question: For `COc1ccc(OC)c(N=C2c3ccccc3C(=O)c3ccccc32)c1`, which IC50 [1] is on record?
Answer: 870 nM

Question: Which IC50 [1] does the source give for `O=C1c2ccccc2C(=Nc2ccccc2)c2ccccc21` here?
Answer: 6800 nM

Question: What about the IC50 [2] of the same compound?
Answer: 1.45 µM

Question: Which results are given for `COc1ccc(N=C2c3ccccc3C(=O)c3ccccc32)cc1O`?
Answer: IC50 [3]: 170 nM; IC50 [9]: 220 nM; IC50 [10]: 290 nM; IC50 [11]: 340 nM; IC50 [12]: 230 nM; EC50 [4]: 359 nM; IC50 [5]: > 9 µM; IC50 [1]: 130 nM; IC50 [6]: 220 nM; IC50 [13]: 160 nM; IC50 [14]: 210 nM; IC50 [15]: 1.1 µM; IC50 [7]: 180 nM; Activity [16]: inactive; IC50 [17]: 230 nM; IC50 [2]: 0.44 µM; IC50 [8]: 140 nM
